# According to ChEMBL document CHEMBL1140128 (J Med Chem, 2008):
# Calls of active or inactive are those of the source. The rule behind the calls is not given here.
# Experiments:
# [1] = molecular target: Melanocyte-stimulating hormone receptor (Mus musculus) (UniProt Q01727); assay: Agonist activity at mouse MC1R expressed in HEK293 cells by CRE/beta-galactosidase reporter gene assay relative to Ac-His-DPhe7-Arg-Trp-NH2 peptide; assay type: functional, cell-based
# Outline: (§1)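 HEK293 cells stably expressing the mouse receptor (G418 selection) were transfected with CRE/β-galactosidase reporter. After 48 h they were stimulated for 6 h with peptide (10^-4–10^-12 M) in DMEM with 0.1 mg/mL BSA and 0.1 mM IBMX. Lysates were read with ONPG substrate at OD405 and normalized to protein (OD595) and to a 10^-4 M forskolin control.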
# [2] = molecular target: Melanocortin receptor 3 (Mus musculus) (UniProt P33033); assay: Agonist activity at mouse MC3R expressed in HEK293 cells by CRE/beta-galactosidase reporter gene assay relative to Ac-His-DPhe7-Arg-Trp-NH2 peptide; assay type: functional, cell-based; outline: as §1
# [3] = molecular target: Melanocortin receptor 4 (Mus musculus) (UniProt P56450); assay: Agonist activity at mouse MC4R expressed in HEK293 cells by CRE/beta-galactosidase reporter gene assay relative to Ac-His-DPhe7-Arg-Trp-NH2 peptide; assay type: functional, cell-based; outline: as §1
# [4] = molecular target: Melanocortin receptor 5 (Mus musculus) (UniProt P41149); assay: Agonist activity at mouse MC5R expressed in HEK293 cells by CRE/beta-galactosidase reporter gene assay relative to Ac-His-DPhe7-Arg-Trp-NH2 peptide; assay type: functional, cell-based; outline: as §1
# [5] = molecular target: T1, Melanocortin receptor 3 (Mus musculus, UniProt P33033); assay: Antagonist activity at mouse MC3R expressed in HEK293 cells assessed as effect on MT2 peptide-induced response by CRE/beta-galactosidase reporter gene assay; assay type: functional, cell-based; details: for Kb: read-out: pA2 (converted)
# Outline: (§2)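 Mouse MC3R HEK293 stable line carrying transfected CRE/β-galactosidase reporter, 6 h stimulation in IBMX-containing medium. Peptides tested for dose-dependent competitive displacement of MTII agonist at up to 10 μM (footnote: up to 100 μM).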
# [6] = molecular target: Melanocortin receptor 3 (Mus musculus) (UniProt P33033); assay: Agonist activity at mouse MC3R expressed in HEK293 cells up to 100 uM by CRE/beta-galactosidase reporter gene assay; assay type: functional, cell-based; outline: as §1
# [7] = molecular target: Melanocortin receptor 3 (Mus musculus) (UniProt P33033); assay: Antagonist activity at mouse MC3R expressed in HEK293 cells assessed as effect on MT2 peptide-induced response up to 100 uM by CRE/beta-galactosidase reporter gene assay; assay type: functional, cell-based; outline: as §2
# [8] = organism: Mus musculus; assay: Selectivity for mouse MC4R over mouse MC1R by CRE/beta-galactosidase reporter gene assay
# [9] = organism: Mus musculus; assay: Selectivity for mouse MC4R over mouse MC3R by CRE/beta-galactosidase reporter gene assay
# [10] = molecular target: T2, Melanocortin receptor 4 (Mus musculus, UniProt P56450); assay: Agonist activity at mouse MC4R expressed in HEK293 cells by CRE/beta-galactosidase reporter gene assay; assay type: functional, cell-based; outline: as §1
# [11] = molecular target: T2, Melanocortin receptor 4; assay: Antagonist activity at mouse MC4R expressed in HEK293 cells assessed as effect on MT2 peptide-induced response by CRE/beta-galactosidase reporter gene assay; assay type: functional, cell-based; details: read-out: pA2 (converted)
# [12] = molecular target: Melanocortin receptor 5 (Mus musculus, UniProt P41149); assay: Agonist activity at mouse MC5R expressed in HEK293 cells by CRE/beta-galactosidase reporter gene assay; assay type: functional, cell-based; outline: as §1
# [13] = molecular target: Melanocyte-stimulating hormone receptor (Mus musculus, UniProt Q01727); assay: Agonist activity at mouse MC1R expressed in HEK293 cells by CRE/beta-galactosidase reporter gene assay; assay type: functional, cell-based
# Outline: (§3)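 HEK293 cells stably expressing the mouse receptor (G418 selection) were transfected with CRE/β-galactosidase reporter. Lysates were read with ONPG substrate at OD405 and normalized to protein (OD595) and to a 10^-4 M forskolin control.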
# [14] = molecular target: T1, Melanocortin receptor 3; assay: Agonist activity at mouse MC3R expressed in HEK293 cells by CRE/beta-galactosidase reporter gene assay; assay type: functional, cell-based; outline: as §3
# Sequence of Melanocyte-stimulating hormone receptor (Mus musculus) (Q01727 whole entry, looked up): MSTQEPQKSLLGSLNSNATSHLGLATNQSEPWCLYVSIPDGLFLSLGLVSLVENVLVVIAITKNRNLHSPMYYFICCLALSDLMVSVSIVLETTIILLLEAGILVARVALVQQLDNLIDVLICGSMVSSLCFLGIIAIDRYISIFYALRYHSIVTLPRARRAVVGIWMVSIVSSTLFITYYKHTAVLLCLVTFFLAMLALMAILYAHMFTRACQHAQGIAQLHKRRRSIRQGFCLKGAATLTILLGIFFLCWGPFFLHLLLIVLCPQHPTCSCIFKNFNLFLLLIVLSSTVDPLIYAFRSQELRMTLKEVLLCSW
# Sequence of Melanocyte-stimulating hormone receptor (Q01727 whole entry): as the sequence (Q01727 whole entry, looked up) above
# Sequence of Melanocortin receptor 5 (P41149 whole entry): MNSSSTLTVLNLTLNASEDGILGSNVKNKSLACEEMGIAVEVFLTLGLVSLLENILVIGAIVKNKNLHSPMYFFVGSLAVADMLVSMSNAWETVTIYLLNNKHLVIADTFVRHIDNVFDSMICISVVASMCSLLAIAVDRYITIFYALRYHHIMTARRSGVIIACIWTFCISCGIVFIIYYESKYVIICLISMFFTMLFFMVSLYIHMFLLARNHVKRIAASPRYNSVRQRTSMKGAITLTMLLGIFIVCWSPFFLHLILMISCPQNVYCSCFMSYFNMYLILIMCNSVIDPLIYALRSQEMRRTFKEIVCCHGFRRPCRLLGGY
# Sequence of Melanocortin receptor 5 (Mus musculus) (P41149 whole entry): as above
# T1 sequence (P33033 whole entry): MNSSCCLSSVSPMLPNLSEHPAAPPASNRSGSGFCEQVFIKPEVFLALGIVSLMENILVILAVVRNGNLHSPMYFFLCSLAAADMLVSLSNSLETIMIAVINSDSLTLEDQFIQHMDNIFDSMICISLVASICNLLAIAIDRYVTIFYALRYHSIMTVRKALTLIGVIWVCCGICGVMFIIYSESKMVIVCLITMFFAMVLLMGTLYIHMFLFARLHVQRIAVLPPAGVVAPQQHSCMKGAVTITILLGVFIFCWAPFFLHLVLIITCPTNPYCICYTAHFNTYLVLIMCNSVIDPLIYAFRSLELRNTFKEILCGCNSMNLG
# Sequence of Melanocortin receptor 3 (Mus musculus) (P33033 whole entry): as above
# Sequence of Melanocortin receptor 4 (Mus musculus) (P56450 whole entry): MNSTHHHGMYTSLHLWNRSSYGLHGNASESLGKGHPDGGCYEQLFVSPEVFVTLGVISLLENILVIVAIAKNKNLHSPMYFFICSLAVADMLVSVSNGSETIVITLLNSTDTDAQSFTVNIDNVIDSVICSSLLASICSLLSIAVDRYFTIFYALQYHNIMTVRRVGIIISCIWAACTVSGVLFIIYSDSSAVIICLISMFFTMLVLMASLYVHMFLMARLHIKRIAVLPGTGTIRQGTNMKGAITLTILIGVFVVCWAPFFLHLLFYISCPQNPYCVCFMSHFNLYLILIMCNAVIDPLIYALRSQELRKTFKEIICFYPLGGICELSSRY
# T2 sequence (P56450 whole entry): as above
structure (smiles),measurement,setting,value
CC(=O)N[C@@H](Cc1cnc[nH]1)C(=O)N[C@H](Cc1ccccc1)C(=O)N[C@@H](CCCNC(=N)N)C(=O)N[C@@H](Cc1c[nH]c2ccccc12)C(N)=O,fold change (FC),[1],1
same,fold change (FC),[2],1
same,fold change (FC),[3],1
same,fold change (FC),[4],1
CC(=O)N[C@@H](Cc1cnc[nH]1)C(=O)N[C@H](Cc1ccc(Br)cc1)C(=O)N[C@@H](CCCNC(=N)N)C(=O)N[C@@H](Cc1c[nH]c2ccccc12)C(N)=O,Ki,[5],350 nM
same,Kb,[5],28.8 nM
CC(=O)N[C@@H](Cc1cnc[nH]1)C(=O)N[C@H](Cc1ccc(C(C)(C)C)cc1)C(=O)N[C@@H](CCCNC(=N)N)C(=O)N[C@@H](Cc1c[nH]c2ccccc12)C(N)=O,Activity,[6],inactive
same,Activity,[7],inactive
CC(=O)N[C@@H](Cc1cnc[nH]1)C(=O)N[C@H](Cc1ccc(Cl)cc1)C(=O)N[C@@H](CCCNC(=N)N)C(=O)N[C@@H](Cc1c[nH]c2ccccc12)C(N)=O,fold change (FC),[4],-2
same,Ratio EC50,[8],200
same,Ratio EC50,[9],200
CC(=O)N[C@@H](Cc1cnc[nH]1)C(=O)N[C@H](Cc1cccc(Cl)c1)C(=O)N[C@@H](CCCNC(=N)N)C(=O)N[C@@H](Cc1c[nH]c2ccccc12)C(N)=O,Ratio EC50,[9],140
CC(=O)N[C@@H](Cc1cnc[nH]1)C(=O)N[C@H](Cc1ccc(C)cc1)C(=O)N[C@@H](CCCNC(=N)N)C(=O)N[C@@H](Cc1c[nH]c2ccccc12)C(N)=O,fold change (FC),[3],2
same,fold change (FC),[4],2
CC(=O)N[C@H](Cc1cnc[nH]1)C(=O)NC(Cc1ccc2ccccc2c1)C(=O)N[C@@H](CCCNC(=N)N)C(=O)N[C@@H](Cc1c[nH]c2ccccc12)C(N)=O (stereo in doubt),Ki,[5],5010 nM
CC(=O)N[C@@H](Cc1cnc[nH]1)C(=O)N[C@H](Cc1ccccc1)C(=O)N[C@@H](CCCN=C(N)N)C(=O)N[C@@H](Cc1c[nH]c2ccccc12)C(N)=O,EC50,[10],2.28 nM
same,Kb,[11],5.01 nM
same,EC50,[12],3.26 nM
CC(=O)N[C@@H](Cc1cnc[nH]1)C(=O)N[C@H](Cc1ccc(F)cc1)C(=O)N[C@@H](CCCNC(=N)N)C(=O)N[C@@H](Cc1c[nH]c2ccccc12)C(N)=O,fold change (FC),[1],-2
same,fold change (FC),[2],-2
same,Ratio EC50,[8],200
same,Ratio EC50,[9],200
CC(=O)N[C@@H](Cc1cnc[nH]1)C(=O)N[C@H](Cc1ccc(Cl)c(Cl)c1)C(=O)N[C@@H](CCCNC(=N)N)C(=O)N[C@@H](Cc1c[nH]c2ccccc12)C(N)=O,fold change (FC),[1],1
CC(=O)N[C@@H](Cc1cnc[nH]1)C(=O)N[C@H](Cc1ccc(C#N)cc1)C(=O)N[C@@H](CCCNC(=N)N)C(=O)N[C@@H](Cc1c[nH]c2ccccc12)C(N)=O,EC50,[10],2.84 nM
same,fold change (FC),[4],1
CC(=O)N[C@@H](Cc1cnc[nH]1)C(=O)N[C@H](Cc1ccc([N+](=O)[O-])cc1)C(=O)N[C@@H](CCCNC(=N)N)C(=O)N[C@@H](Cc1c[nH]c2ccccc12)C(N)=O,fold change (FC),[2],5
CC(=O)N[C@@H](Cc1cnc[nH]1)C(=O)N[C@H](Cc1ccc(N)cc1)C(=O)N[C@@H](CCCNC(=N)N)C(=O)N[C@@H](Cc1c[nH]c2ccccc12)C(N)=O,fold change (FC),[1],21
same,fold change (FC),[2],130
same,fold change (FC),[3],96
same,fold change (FC),[4],69
CC(=O)N[C@@H](Cc1cnc[nH]1)C(=O)N[C@H](Cc1ccc(C(=O)c2ccccc2)cc1)C(=O)N[C@@H](CCCNC(=N)N)C(=O)N[C@@H](Cc1c[nH]c2ccccc12)C(N)=O,EC50,[13],180 nM
same,EC50,[10],63.8 nM
same,EC50,[12],51.1 nM
CC(=O)N[C@@H](Cc1cnc[nH]1)C(=O)N[C@H](Cc1ccc(O)cc1)C(=O)N[C@@H](CCCNC(=N)N)C(=O)N[C@@H](Cc1c[nH]c2ccccc12)C(N)=O,EC50,[13],2600 nM
same,fold change (FC),[1],23
same,EC50,[14],12.5 µM
same,fold change (FC),[2],99
same,EC50,[10],390 nM
same,fold change (FC),[3],171
same,EC50,[12],730 nM
same,fold change (FC),[4],223
CC(=O)N[C@@H](Cc1cnc[nH]1)C(=O)N[C@H](Cc1ccc(C(F)(F)F)cc1)C(=O)N[C@@H](CCCNC(=N)N)C(=O)N[C@@H](Cc1c[nH]c2ccccc12)C(N)=O,Ki,[5],6170 nM
same,Kb,[5],162 nM
CC(=O)N[C@@H](Cc1cnc[nH]1)C(=O)N[C@H](Cc1ccc(F)cc1)C(=O)N[C@@H](CCCN=C(N)N)C(=O)N[C@@H](Cc1c[nH]c2ccccc12)C(N)=O,EC50,[13],53.7 nM
CC(=O)N[C@@H](Cc1cnc[nH]1)C(=O)N[C@H](Cc1ccc(N)cc1)C(=O)N[C@@H](CCCN=C(N)N)C(=O)N[C@@H](Cc1c[nH]c2ccccc12)C(N)=O,EC50,[12],226 nM
CC(=O)N[C@@H](Cc1cnc[nH]1)C(=O)N[C@H](Cc1ccc(Cl)c(Cl)c1)C(=O)N[C@@H](CCCN=C(N)N)C(=O)N[C@@H](Cc1c[nH]c2ccccc12)C(N)=O,Ki,[5],260 nM
same,Kb,[5],38 nM
